The entries come from a sample that favours hits as a whole.
H69AR inhibit: blocks growth of human H69AR lung tumor cells | H69AR lung tumor viability, ATP luminescence, 72 h; stronger effect = lower value | AID 598 | viability, % at 10 µM | actives 6% (n = 85,000);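 active = viability at or below 40%; inactive = viability above 40%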;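 also: multidrug resistant small cell line overexpressing MRP-1 efflux transporter; 100% = mean luminescence of untreated control wells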
PTEN del growth: PTEN-deleted cell growth suppression. HCT116 PTEN-null viability, CellTiter-Glo, 60 h; stronger effect = lower value. viability, % at 10 µM. actives 1.2% (n = 140,000);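 active = viability at or below a set limit, 4 SD under the median of all tested compounds, cut at about 3.7% in these data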;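 also: PTEN knockout HCT116 line with beta catenin targeted HCT116 as companion control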
HUVEC prolif 384: human endothelial cell proliferation inhibition. actives 1.1% (n = 86,000). AID 648. HUVEC proliferation, CellTiter-Glo luminescence, 72 h; stronger effect = lower value. viability, % at 10 µM (by protocol);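 active = viability at or below 30%; inactive = viability above 30%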;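 also: 100% = median luminescence of DMSO-only cell control wells on each plate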
bCat KO growth: beta-catenin-lacking colon tumor cell growth suppression; HCT116 beta-catenin knockout viability, CellTiter-Glo, 60 h; stronger effect = lower value; viability, % at 10 µM; actives 1.5% (n = 140,000); AID 818;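 active = viability at or under a set limit, the compound median less 4 SD, cut at about 6% in these data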;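 also: 0% = Hyamine 1622 control at 20 µM and 100% = untreated cell control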
Fibroblast inh: blocks proliferation of human lung fibroblasts | LL 47 human lung fibroblast viability, ATP luminescence; stronger effect = lower value | viability, % at 10 µM | actives 1.1% (n = 85,000) | AID 719;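 active = viability at or below 50% in the single dose screen; inactive = viability above 50%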;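 also: compound exposure lasted 72 h before the ATP readout; 100% = median luminescence of untreated cell-only wells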
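Material: human lung fibroblast line LL 47, low passage; Evaluation: viability percentage against median untreated-cell control; Buffer or medium: 15% FBS in IMEM; Incubation: 72 h compound exposure at 37 °C after overnight plating; Dosing: 0.1% DMSO in all compound wells; Measured by: CellTiter-Glo luminescence.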
* hit, by the source's call; · = not tested or not shown.

SMILES	H69AR inhibit	PTEN del growth	HUVEC prolif 384	bCat KO growth	Fibroblast inh
COc1ccc(-c2nc(Cn3c(SCc4cccc(F)c4)nc4ccncc43)c(C)o2)cc1OC	53.9	68.2	57.5	64.5	86.8
COC(=O)C1=CN(CC2CCCO2)C=C(C(=O)OC)C1c1ccsc1 (stereo unspecified)	48.3	91.8	85.9	89.5	90.0
CCCCc1oc2ccccc2c1C(=O)c1cc(I)c(OCCN(CC)CC)c(I)c1	2.1*	17.0	16.9*	12.9	90.2
CCCn1c(NC(=O)C2CCN(S(=O)(=O)c3cccs3)CC2)nc2ccccc21	38.5*	8.2	72.4	10.1	65.0
COc1ccc(C(=O)/C=C/c2ccccc2F)c(OC(=O)c2ccc([N+](=O)[O-])cc2)c1	·	23.3	·	31.8	·
CN1c2ccccc2C(C)(C)[C@]12C=Cc1cc(O)ccc1O2	8.6*	30.5	49.5	29.6	87.6
Oc1ccccc1-c1nc(NCCN2CCOCC2)c2ccccc2n1	12.0*	45.3	38.4	52.4	80.1
CC(=O)Oc1ccc(C(=O)Nc2cc(NC(=O)c3ccc(OC(C)=O)cc3)cc(C(=O)NC(C)(C)C)c2)cc1	·	95.8	·	95.2	·
Cc1cccc2sc(NNC(=O)C3COc4ccccc4O3)nc12 (stereo unspecified)	·	0.5*	·	1.2*	·
CCOC(=O)c1cnc(-n2nc(C)cc2C)nc1NNc1cc(-c2ccccc2)nc(C)n1	·	7.1	·	3.8*	·
COc1cccc(-c2nnc3sc(-c4ccc(C)cc4)nn23)c1	·	48.0	·	49.6	·
Cc1ccc(CNCc2cc3c(C(C)(C)C)nn(-c4ccccc4)c3[nH]c2=O)cc1	1.9*	4.7	67.2	3.7*	64.7
CN1c2ccccc2C(C)(C)C12CC(CCl)=NO2 (stereo unspecified)	4.5*	82.4	90.1	81.5	95.8
C=CCNC(=O)CSc1nnc(-c2cccs2)o1	37.5*	39.1	97.5	57.1	86.0
Cc1ccc(Cl)cc1N1CCN(C(=O)C2CCN(S(=O)(=O)c3c(C)nn(C)c3C)CC2)CC1	25.0*	43.8	62.9	54.2	90.3
COCCNC(=O)c1cc2c(=O)n3cccc(C)c3nc2n1C	26.9*	·	51.5	·	73.3
CCc1cccc(CC)c1NC(=O)/C(C#N)=C/c1ccccc1C(F)(F)F	·	1.8*	·	1.5*	·
O=C1c2ccccc2-c2onc3ccc(NCc4ccco4)c1c23	34.1*	49.8	53.8	53.9	87.0
FC(F)(F)c1ccc(Oc2ccc3ccccc3c2Br)nc1	·	82.5	·	84.8	·
CC1C/C(=N\Nc2ccc(S(N)(=O)=O)cc2[N+](=O)[O-])CC(C)(C)C1 (stereo unspecified)	·	61.2	·	61.5	·
CC(=O)OC1c2ccccc2C(=O)N1Cc1ccccc1 (stereo unspecified)	99.5	106.3	89.4	102.1	105.9
CC(CC(=O)NCC1CCCO1)c1ccccc1 (stereo unspecified)	·	94.5	·	94.7	·
c1ccc2c(c1)CCN(c1ncnc3c1[nH]c1ccccc13)C2	·	14.8	·	7.5	·
CC(C)=NOc1cc(NC(=O)CCl)cc([N+](=O)[O-])c1	·	3.0*	·	3.3*	·
CC(=O)c1c(C)[nH]c(C(=O)CSc2nnc(-c3ccco3)n2Cc2ccccc2)c1C	39.1*	55.0	78.6	54.3	90.8
SMILES	H69AR inhibit	PTEN del growth	HUVEC prolif 384	bCat KO growth	Fibroblast inh
CCOC(=O)c1c(CN2CCCCC2)n(C)c2cc(Br)c(O)cc12	80.9	74.1	102.6	64.3	95.2
COc1ccccc1NC(=O)CSC(N)=O	27.8*	98.8	55.6	96.8	89.4
Cc1cc(C)cc(N(CCC(=O)Nc2nnc(C)s2)S(=O)(=O)c2ccc(Cl)cc2)c1	·	44.8	·	64.8	·
CN(C)c1ccc(/C=C/C(O)=C2/C(=O)N(C)C3(C)CC2c2ccccc2O3)cc1 (stereo unspecified)	21.4*	52.1	91.4	56.5	96.3
Clc1ccc(-c2nnc(-c3ccccc3)c(N3CCSCC3)n2)cc1	·	62.3	·	66.3	·
CN1CCN(CC(=O)N2CCn3c4c(c5cc(C6CCCCC6)ccc53)CCCC42)CC1 (stereo unspecified)	1.1*	1.6*	2.7*	1.3*	1.9*
Cc1ccc(N(CC(=O)NCCSc2nc3ccccc3s2)S(=O)(=O)c2ccccc2)c(C)c1	·	45.0	·	57.0	·
Cc1cc(=O)oc2c(C(=O)/C=C\c3cccs3)c(O)ccc12	·	60.1	·	50.3	·
COc1ccc(C(=O)CC(=O)C(=O)NCCc2cccc(C)c2)cc1	·	90.9	·	101.6	·
OCc1ccc(O)c2ncccc12	22.0*	5.0	111.6	4.3*	27.8*
COc1ccc(NC(=O)c2cc3c(-c4ccc(OC)c(OC)c4)nn(C)c3s2)cc1OC	9.7*	54.5	53.7	56.6	78.4
Cc1nc2ccc(NS(=O)(=O)c3c(C)c(C)cc(C)c3C)cc2s1	16.4*	35.9	87.0	28.1	95.9
CCC(C(=O)OCC(=O)Nc1ccc(SC(F)F)cc1)c1ccccc1 (stereo unspecified)	·	87.4	·	84.5	·
CCN(CC)CCCNC(=O)c1cc(-c2ccc(Cl)c(Cl)c2)on1	·	2.4*	·	2.0*	·
N/C(=N\OC(=O)Oc1ccccc1)c1cccc([N+](=O)[O-])c1	·	97.1	·	98.1	·
Cc1c(NC2=C(Cl)C(=O)N(c3ccccc3)C2=O)c(=O)n(-c2ccccc2)n1C	4.8*	85.0	105.6	92.6	99.9
COc1cc(-c2nnc3sc(-c4ccncc4)nn23)cc(OC)c1OC	60.8	·	74.2	·	99.1
CCc1ccccc1NS(=O)(=O)c1ccc2[nH]cc(C(=O)NCc3ccco3)c(=O)c2c1	70.3	58.2	27.9*	55.8	88.9
Cc1cc(C)n(CCc2nc3c4ccccc4nc(SCc4ccc(C#N)cc4)n3n2)n1	86.5	·	76.9	·	113.5
CC1(C)CC(=O)C2=C(C1)Oc1nc3ccccc3cc1C2C(C#N)C#N (stereo unspecified)	1.6*	6.2	50.0	8.6	16.8*
O=C(NCCOC12CC3CC(CC(C3)C1)C2)c1cccc(Br)c1	·	88.1	·	95.5	·
O=S1(=O)c2ccccc2N=NN1Cc1cc(Cl)cc(Cl)c1	1.2*	80.0	78.2	71.3	47.0*
COc1cc2c(C(=O)N3CCN(c4ccccc4)CC3)c(C)oc2cc1Br	23.2*	65.4	86.8	63.6	97.0
CNCCCOc1ccc(C(C)(C)c2ccccc2)cc1	9.9*	54.4	86.5	36.7	91.9
CCC(=O)N(Cc1ccco1)c1nc(C(=O)Nc2ccc(Cl)cc2)c(C)s1	·	72.4	·	80.9	·
O=C(COC(=O)c1ccccc1NC(=O)C1CC1)c1ccc2c(c1)OCCO2	·	93.5	·	83.7	·
